According to ChEMBL document CHEMBL1157250, “Bioactive dibenzylbutyrolactone and dibenzylbutanediol lignans from Peperomia duclouxii” (J Nat Prod, 2006):

Tests used:
[1] = Reversal of multidrug resistance in human 2780AD cells assessed as accumulation of calcein at 0.25 ug/mL after 15 mins by fluorescence technique relative to verapamil; assay type: functional, A2780 ADR
Outline: (§1)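 Same 2780AD set-up: 24 h pre-culture, then a 15 min compound pre-exposure (DMSO/PBS(-) dilution), calcein AM added (1 µM in PBS(-) as added) for 60 min, cold PBS(-) washes, and a calcein fluorescence read. Accumulation is expressed relative to that obtained with verapamil at the same concentration, mean of triplicates.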

[2] = Reversal of multidrug resistance in human 2780AD cells assessed as accumulation of calcein at 2.5 ug/mL after 15 mins by fluorescence technique relative to control; assay type: functional, A2780 ADR
Outline: (§2)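 MDR ovarian 2780AD cells (RPMI-1640, 10% FBS), ca. 1 × 10^5 per well, held 24 h at 37 °C in 5% CO2. Compounds in DMSO diluted with PBS(-) were added 15 min before calcein AM (1 µM in PBS(-) as added), incubated 60 min, then washed with cold PBS(-). Calcein fluorescence is given as a percentage of untreated control, mean of triplicates.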

[3] = test system: HepG2; test: Growth inhibition of human HepG2 cells after 48 hrs by WST8 assay; assay type: functional, cell-based; settings: HepG2, 48 h
Outline: (§3)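 Cells seeded at ca. 5000 per well, held 24 h at 37 °C in 5% CO2, then exposed 48 h to samples dissolved in DMSO. Media with 10% FBS: WI-38 in Eagle's MEM, VA-13 in RITC 80-7, HepG2 in D-MEM. WST-8 formazan read at 450 nm. Viability is background-corrected versus control, IC50 is taken from viability–concentration plots, and values are means of three independent experiments.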

[4] = Growth inhibition of human WI38 cells after 48 hrs by WST8 assay; assay type: cell-based; settings: WI-38, 48 h; outline: as §3
[5] = Reversal of multidrug resistance in human 2780AD cells assessed as accumulation of calcein at 25 ug/mL after 15 mins by fluorescence technique relative to verapamil; assay type: functional, A2780 ADR; outline: as §1
[6] = Reversal of multidrug resistance in human 2780AD cells assessed as accumulation of calcein at 2.5 ug/mL after 15 mins by fluorescence technique relative to verapamil; assay type: functional, A2780 ADR; outline: as §1
[7] = Reversal of multidrug resistance in human 2780AD cells assessed as accumulation of calcein at 0.25 ug/mL after 15 mins by fluorescence technique relative to control; assay type: functional, A2780 ADR; outline: as §2
[8] = test system: WI-38 VA13; test: Growth inhibition of human VA13 cells after 48 hrs by WST8 assay; assay type: functional, cell-based; settings: WI-38 VA13, 48 h; outline: as §3
[9] = Reversal of multidrug resistance in human 2780AD cells assessed as accumulation of calcein at 25 ug/mL after 15 mins by fluorescence technique relative to control; assay type: functional, A2780 ADR; outline: as §2

SMILES | Activity [1] [%] | Activity [2] [%] | IC50 [3] [µM] | IC50 [4] [µM] | Activity [5] [%] | Activity [6] [%] | Activity [7] [%] | IC50 [8] [µM] | Activity [9] [%]
COc1cc(C[C@@H]2C(=O)OC[C@H]2Cc2cc(OC)c3c(c2)OCO3)cc(OC)c1O | 83 | 91 | 204 | 195 | 97 | 94 | 86 | 130 | 129
COc1cc(C[C@H](COC(C)=O)[C@@H](COC(C)=O)Cc2cc(OC)c3c(c2)OCO3)cc2c1OCO2 | – | – | > 199 | > 199 | – | – | – | > 199 | –
COc1cc(C[C@@H]2C(=O)OC[C@H]2Cc2cc(OC)c3c(c2)OCO3)cc(OC)c1OC | 92 | 99 | 42.8 | > 232 | 116 | 102 | 96 | 118 | 155
COc1cc(C[C@@H]2C(=O)OC[C@H]2Cc2cc(OC)c3c(c2)OCO3)cc(O)c1O | 110 | 91 | 162 | 141 | 84 | 86 | 98 | 181 | 120
COc1cc(C[C@@H]2COC(=O)[C@H]2Cc2ccc3c(c2)OCO3)cc2c1OCO2 | 102 | 74 | > 260 | > 260 | 67 | 70 | 91 | > 260 | 96
COc1cc(C(=O)[C@@H]2C(=O)OC[C@H]2Cc2cc(OC)c3c(c2)OCO3)cc(OC)c1O | – | – | 185 | 172 | – | – | – | 127 | –
COc1cc(/C=C2/C(=O)OC[C@H]2Cc2cc(OC)c3c(c2)OCO3)cc(OC)c1O | 87 | 90 | 198 | 241 | 86 | 93 | 90 | 157 | 114
CC(=O)O[C@H]1C(=O)[C@@]2(C)[C@H]([C@H](OC(=O)c3ccccc3)[C@]3(O)C[C@H](OC(=O)[C@H](O)[C@@H](NC(=O)c4ccccc4)c4ccccc4)C(C)=C1C3(C)C)[C@]1(OC(C)=O)CO[C@@H]1C[C@@H]2O [PACLITAXEL] | – | – | 6.9 | 0.034 | – | – | – | 0.0043 | –
COc1cc(C[C@@H](CO)[C@H](CO)Cc2cc(OC)c3c(c2)OCO3)cc2c1OCO2 | 93 | 103 | 151 | 185 | 91 | 107 | 97 | 219 | 121
COc1cc(C[C@@H]2C(=O)OC[C@H]2Cc2ccc3c(c2)OCO3)cc(OC)c1O | 90 | 94 | > 260 | > 259 | 96 | 97 | 93 | 183 | 127
COc1cc(C[C@@H]2COC(=O)[C@H]2Cc2cc(OC)c3c(c2)OCO3)cc2c1OCO2 | 104 | 91 | 208 | > 241 | 81 | 86 | 93 | 130 | 116
COc1cccc2c1C(=O)c1c(O)c3c(c(O)c1C2=O)C[C@@](O)(C(=O)CO)C[C@@H]3O[C@H]1C[C@H](N)[C@H](O)[C@H](C)O1 [DOXORUBICIN] | – | – | 0.69 | 0.38 | – | – | – | 0.22 | –
COc1cc(C[C@@H]2C(=O)OC[C@H]2Cc2ccc3c(c2)OCO3)cc2c1OCO2 | 90 | 109 | 26.4 | > 260 | 86 | 103 | 80 | 23.2 | 124
COc1cc(C[C@@H]2C(=O)OC[C@H]2Cc2cc(OC)c3c(c2)OCO3)ccc1O | 74 | 86 | 200 | > 259 | 64 | 89 | 77 | 210 | 85
COc1cc([C@@H](O)[C@H]2C(=O)OC[C@@H]2Cc2cc(OC)c3c(c2)OCO3)cc(OC)c1O | 88 | 93 | > 231 | > 231 | 78 | 96 | 91 | 229 | 104
COc1ccc(CCN(C)CCCC(C#N)(c2ccc(OC)c(OC)c2)C(C)C)cc1OC (centres undefined) [VERAPAMIL] | – | 106 | – | – | – | – | 104 | – | 144
